In PMC2923871 (Journal of Medicinal Chemistry, 2010):
Read-outs that look alike come from different tables or passages of the source.

How the values were obtained:
[1] = phosphate buffer pH 7.4; previously reported compound; cited from earlier work
T. brucei = details: cited from earlier work
[2] = Pooled human liver microsomal assay; type: in vitro ADME; details: pooled human liver microsomes, 0.5 μM compound, NADPH
Procedure, shortened: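 Microsomes at 0.5 mg/mL in 50 mM potassium phosphate, pH 7.4, reaction started with excess NADPH. Aliquots at 0, 3, 6, 9, 15 and 30 min quenched in acetonitrile, internal standard added, protein spun down, UPLC-MS/MS. Rate constant from exponential decay of compound/internal standard peak-area ratio. CLi scaled by incubation volume/mg protein and 52.5 mg protein/g liver. Verapamil positive control.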

[3] = Chemical stability in phosphate buffer at pH 7.4; type: physicochemical; details: pH 7.4, t1/2 pH 7.4, phosphate buffer pH 7.4
[4] = tested on: bloodstream form T. b. brucei BS427; assay: Trypanocidal activity, Alamar Blue assay; type: cell-based

SMILES: COC(=O)[C@@H](C)NP(=O)(OC[C@H]1OC(C)(C)O[C@H]1C(=O)NO)Oc1ccc([N+](=O)[O-])cc1 (stereo partly drawn) [15a]
- half-life [1]: about 50 min

SMILES: CC1(C)O[C@H](COP(=O)(O)O)[C@H](C(=O)NO)O1 [compound 1, 2,3-O-Isopropylidene-4-erythrono hydroxamate]
- EC50 (T. brucei; T. brucei cell culture, previously reported compounds): > 330000 nM
- activity against the parasite (T. brucei; result in words): inactive

SMILES: CCOC(=O)[C@H](NP(=O)(OC[C@H]1OC(C)(C)O[C@H]1C(=O)NO)Oc1ccc(C)cc1)C(C)C (stereo partly drawn) [15l]
- PHLM Cli [2]: <0.5 mL/min/g

SMILES: COC(=O)[C@@H](C)NP(=O)(OC[C@H]1OC(C)(C)O[C@H]1C(=O)NO)Oc1cccc(C)c1C (stereo partly drawn) [15o]
- half-life [3]: 30 h
- IC50 ([4]; Trypanosoma brucei): 270 nM

SMILES: Cc1cccc(OP(=O)(N[C@@H](C(=O)OC(C)(C)C)C(C)C)OC[C@H]2OC(C)(C)O[C@H]2C(=O)NO)c1C (stereo partly drawn) [15q]
- increase in activity ([4]; 15q relative to 15a): more than 5000 times

SMILES: CCOC(=O)[C@H](NP(=O)(OC[C@H]1OC(C)(C)O[C@H]1C(=O)NO)Oc1cccc(C)c1C)C(C)C (stereo partly drawn) [15p]
- PHLM Cli [2]: <0.5 mL/min/g

SMILES: CCOC(=O)[C@H](NP(=O)(OC[C@H]1OC(C)(C)O[C@H]1C(=O)NO)Oc1ccccc1)C(C)C (stereo partly drawn) [15f]
- PHLM Cli [2]: <0.5 mL/min/g
